Assay results taken from ChEMBL document CHEMBL1123566, “Synthesis and cardiac electrophysiological activity of 2- and 3-[(substituted phenyl)alkyl]quinuclidines. Structure-activity relationships” (1987).
Values joined by “and” are separate entries in the source; they are usually repeats but may differ in a detail not shown here. Equal values may be shown once.

Assays:
Canis familiaris [1] = species: Canis familiaris; test: In vitro electrophysiological evaluation in canine cardiac Purkinje fibres reported as % change for action potential duration at 10 uM at 0.1-100 uM concentration range; format: functional, Canis lupus familiaris, Purkinje fiber
Method in brief: (§1)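 Canine cardiac Purkinje fibres, intracellular microelectrode recording, paced at a basic cycle length of 1 s. APD95 and Vmax read simultaneously. Compound: 10 mM stock in deionized water, diluted into Tyrode's solution, tested over the stated concentration range. Each fibre used once as its own control. Result is % change from control, given at 10 µM or as the maximum with its concentration. M = <10% decrease or an increase in Vmax.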

Canis familiaris [2] = species: Canis familiaris; test: In vitro electrophysiological evaluation in canine cardiac ventricular muscle reported as maximum % change for functional refractory period (FRP) at 0.1-100 uM concentration range; concentration at which it occurred is 10 uM; design: species or system Canis lupus familiaris, Muscle tissue
Method in brief: (§2)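 Canine right ventricle and papillary muscle strips in oxygenated Tyrode's solution, fitted with stimulating and recording electrodes. The extra-stimulus conduction-interval method was adapted for in vitro use. FRP and CT were read from a conduction-interval curve before and after various compound concentrations, and expressed as percent change from control. Compounds were taken from 10 mM deionized-water stock into Tyrode's. Each strip was used once as its own control.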

Canis familiaris [3] = species: Canis familiaris; test: (§3) In vitro electrophysiological activity in canine cardiac occurred is 100 uM; format: functional, Canis lupus familiaris, Heart
Canis familiaris [4] = species: Canis familiaris; test: (§4) In vitro electrophysiological evaluation in canine cardiac occurred is 100 uM; format: functional; details: Canis lupus familiaris; Heart
Canis familiaris [5] = species: Canis familiaris; test: In vitro electrophysiological evaluation in canine cardiac Purkinje fibres reported as percent change Vmax at 10 uM at concentration range of 0.1-100 uM; Minimal (<10% decrease or increase in V max).; format: functional, organism-based; details: Canis lupus familiaris, Purkinje fiber; method in brief: as §1
Canis familiaris [6] = species: Canis familiaris; test: In vitro electrophysiological evaluation in canine cardiac Purkinje fibres reported as % change for action potential duration at a concentration of 10 uM; format: functional, Canis lupus familiaris, Purkinje fiber; method in brief: as §1
Canis familiaris [7] = species: Canis familiaris; test: In vitro electrophysiological evaluation in canine cardiac ventricular muscle reported as maximum % change for conduction time(CT) at 0.1-100 uM concentration range; Minimal (<10% decrease or increase in CT).; format: functional, Canis lupus familiaris, Muscle tissue; method in brief: as §2
Canis familiaris [8] = species: Canis familiaris; test: In vitro electrophysiological evaluation in canine cardiac Purkinje fibres reported as percent change Vmax at 10 uM at concentration range of 0.1-100 uM.; format: functional, organism-based; details: Canis lupus familiaris, Purkinje fiber; method in brief: as §1
Canis familiaris [9] = species: Canis familiaris; test: In vitro electrophysiological evaluation in canine cardiac ventricular muscle reported as % change for the functional refractory period (FRP) at 10 uM at concentration range of 0.1-100 uM; design: species or system Canis lupus familiaris, Muscle tissue; method in brief: as §2
Canis familiaris [10] = species: Canis familiaris; test: In vitro electrophysiological activity in canine cardiac occurred is 10 uM; format: functional, Canis lupus familiaris, Heart
Canis familiaris [11] = species: Canis familiaris; test: In vitro electrophysiological evaluation in canine cardiac ventricular muscle reported as maximum % change for functional refractory period (FRP) at 0.1-100 uM concentration range; concentration at which it occurred is 100 uM; design: species or system Canis lupus familiaris, Muscle tissue; method in brief: as §2
Canis familiaris [12] = species: Canis familiaris; test: In vitro electrophysiological evaluation in canine cardiac ventricular muscle reported as % change for conduction time(CT) at 10 uM at 0.1-100 uM concentration range; Minimal (<10% decrease or increase in CT).; format: functional, Canis lupus familiaris, Muscle tissue
Canis familiaris [13] = species: Canis familiaris; test: In vitro electrophysiological evaluation in canine cardiac Purkinje fibres reported as percent change Vmax at 10 uM at concentration range of 1-100 uM; Minimal (<10% decrease or increase in V max).; format: functional; details: Canis lupus familiaris, Purkinje fiber; method in brief: as §1
Canis familiaris [14] = species: Canis familiaris; test: In vitro electrophysiological evaluation in canine cardiac Purkinje fibres reported as percent change Vmax at 10 uM at concentration range of 1-100 uM; format: functional; details: Canis lupus familiaris, Purkinje fiber; method in brief: as §1
Canis familiaris [15] = species: Canis familiaris; test: as §4; format: functional; details: Canis lupus familiaris; Heart; remark: listed apart in the source
Canis familiaris [16] = species: Canis familiaris; test: In vitro electrophysiological evaluation in canine cardiac Purkinje fibres reported as % change for action potential duration at 10 uM at 1-100 uM concentration range; format: functional, Canis lupus familiaris, Purkinje fiber; method in brief: as §1
Canis familiaris [17] = species: Canis familiaris; test: In vitro electrophysiological evaluation in canine cardiac Purkinje fibres reported as maximum percent change Vmax concentration range of 1-100 uM; Minimal (<10% decrease or increase in V max).; format: functional; details: Canis lupus familiaris; Purkinje fiber; method in brief: as §1
Canis familiaris [18] = species: Canis familiaris; test: In vitro electrophysiological evaluation in canine cardiac ventricular muscle reported as maximum % change for conduction time(CT) at 0.1-10 uM concentration range; Minimal (<10% decrease or increase in CT).; format: functional, Canis lupus familiaris, Muscle tissue; method in brief: as §2
Canis familiaris [19] = species: Canis familiaris; test: In vitro electrophysiological evaluation in canine cardiac Purkinje fibres reported as maximum percent change Vmax concentration range of 0.1-100 uM; Minimal (<10% decrease or increase in V max).; format: functional; details: Canis lupus familiaris; Purkinje fiber; method in brief: as §1
Canis familiaris [20] = species: Canis familiaris; test: In vitro electrophysiological evaluation in canine cardiac ventricular muscle reported as maximum % change for functional refractory period (FRP) at 0.1-10 uM concentration range; concentration at which it occurred is 10 uM; design: species or system Canis lupus familiaris, Muscle tissue; method in brief: as §2
Canis familiaris [21] = species: Canis familiaris; test: In vitro electrophysiological evaluation in canine cardiac ventricular muscle reported as % change for the functional refractory period (FRP) at 10 uM at concentration range of 0.1-10 uM; design: species or system Canis lupus familiaris, Muscle tissue; method in brief: as §2
Canis familiaris [22] = species: Canis familiaris; test: In vitro electrophysiological evaluation in canine cardiac ventricular muscle reported as % change for conduction time(CT) at 10 uM at 0.1-10 uM concentration range; Minimal (<10% decrease or increase in CT).; format: functional, Canis lupus familiaris, Muscle tissue
Canis familiaris [23] = species: Canis familiaris; test: In vitro electrophysiological evaluation in canine cardiac ventricular muscle reported as maximum % change for functional refractory period (FRP) at 0.1-100 uM concentration range; concentration at which it occurred is 100 uM.; design: species or system Canis lupus familiaris, Muscle tissue; method in brief: as §2
Canis familiaris [24] = species: Canis familiaris; test: as §3; format: functional, Canis lupus familiaris, Heart; remark: listed apart in the source
Canis familiaris [25] = species: Canis familiaris; test: In vitro electrophysiological evaluation in canine cardiac Purkinje fibres reported as percent change Vmax concentration range of 0.1-10 uM; Minimal (<IO%increase or a decrease in CT); format: functional; details: Canis lupus familiaris; Purkinje fiber; method in brief: as §1
Canis familiaris [26] = species: Canis familiaris; test: In vitro electrophysiological evaluation in canine cardiac Purkinje fibres reported as maximum percent change Vmax concentration range of 0.1-100 uM; format: functional; details: Canis lupus familiaris; Purkinje fiber; method in brief: as §1
Canis familiaris [27] = species: Canis familiaris; test: In vitro electrophysiological evaluation in canine cardiac Purkinje fibres reported as percent change Vmax concentration range of 0.1-100 uM; Minimal (<IO%increase or a decrease in CT); format: functional; details: Canis lupus familiaris; Purkinje fiber; method in brief: as §1
Canis familiaris [28] = species: Canis familiaris; test: In vitro electrophysiological evaluation in canine cardiac Purkinje fibres reported as % change for action potential duration at 0.1-100 uM concentration range; format: functional, Canis lupus familiaris, Purkinje fiber; method in brief: as §1
Canis familiaris [29] = species: Canis familiaris; test: In vitro electrophysiological evaluation in canine cardiac Purkinje fibres reported as maximum percent change Vmax concentration range of 0.1-10 uM; Minimal (<IO%increase or a decrease in CT); format: functional; details: Canis lupus familiaris; Purkinje fiber; method in brief: as §1
Canis familiaris [30] = species: Canis familiaris; test: In vitro electrophysiological evaluation in canine cardiac Purkinje fibres reported as % change for action potential duration at 0.1-10 uM concentration range; format: functional, Canis lupus familiaris, Purkinje fiber; method in brief: as §1
Canis familiaris [31] = species: Canis familiaris; test: In vitro electrophysiological activity in canine cardiac Purkinje fibres given as maximum % change for action potential duration at 0.1-10 uM concentration; format: functional, Canis lupus familiaris, Purkinje fiber
Method in brief: (§5)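 Canine cardiac Purkinje fibres, intracellular recording at 1 s basic cycle length, over cumulative concentration ranges. Compound 10 mM stock in deionized water diluted into Tyrode's. Each fibre used once as its own control. Value is the maximum % change from control in APD at 95% repolarization, with the concentration where it occurred; both values given if a biphasic response (>20% reversal) occurred.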

Canis familiaris [32] = species: Canis familiaris; test: In vitro electrophysiological activity in canine cardiac Purkinje fibres given as maximum % change for action potential duration at 0.1-100 uM concentration; format: functional, Canis lupus familiaris, Purkinje fiber; method in brief: as §5

Structure (SMILES) | APD95 (Canis familiaris [1]) | APD95 (Canis familiaris [3]) | Vmax (Canis familiaris [4]) | Vmax (Canis familiaris [5]) [%] | APD95 (Canis familiaris [6]) [%] | CT (Canis familiaris [7]) [%] | FRP (Canis familiaris [9]) | APD95 (Canis familiaris [10]) | FRP (Canis familiaris [11]) | CT (Canis familiaris [12]) [%] | Vmax (Canis familiaris [13]) [%] | Vmax (Canis familiaris [15]) [%] | APD95 (Canis familiaris [16]) [%] | Vmax (Canis familiaris [17]) [%] | Vmax (Canis familiaris [19]) [%] | also measured
CCOC(=O)C(CC1C(=O)C2CCN1CC2)C(=O)c1ccc([N+](=O)[O-])cc1.Cl (stereo unspecified) | 23% and 22% | -12% and 0% and -5% | -26% and -13% and -18% | < 10 | 2 | <10 | 22% and 35% | 23% and 22% | 38% | <10 |  |  |  |  |  | FRP (Canis familiaris [2]): 22%; Vmax (Canis familiaris [8]): -12%
CCOC(=O)C(CC1C(=O)C2CCN1CC2)C(=O)c1ccc(NS(C)(=O)=O)cc1.Cl (stereo unspecified) |  | 39% and 40% |  |  | 11 | <10 | 5% and 9% |  | 7% and 16% | <10 | < 10 | -36 | 12 | < 10 |  | Vmax (Canis familiaris [14]): -24%
CC(=O)C(CC1C(=O)C2CCN1CC2)C(=O)c1ccccc1.Cl (stereo unspecified) |  | -19% |  | < 10 | -6 |  |  | -6% |  |  | < 10 |  | -5 |  | < 10 | CT (Canis familiaris [18]): <10%; FRP (Canis familiaris [20]): 20%; FRP (Canis familiaris [21]): 14%; CT (Canis familiaris [22]): <10%
CS(=O)(=O)Nc1ccc(C(=O)CCC2C(=O)C3CCN2CC3)cc1.Cl (stereo unspecified) | -1% and 10% | 36% and 18% | -24% | < 10 | 16 | <10 | 18% and 12% and 13% |  |  | <10 | < 10 |  | 5 | < 10 | < 10 | APD (Canis familiaris [1]): 24%; FRP (Canis familiaris [23]): 32% and 21% and 24%
CS(=O)(=O)Nc1cc(C(=O)CCC2C(=O)C3CCN2CC3)ccc1Cl.Cl (stereo unspecified) |  | 17% |  | < 10 | -4 | <10 |  |  | 21% and 32% and 15% | <10 |  | -28 | -3 | < 10 |  | APD95 (Canis familiaris [24]): 21%
CCCCCCC[N+]12CCC(CC1)C(CCc1ccc(Cl)cc1)C2.[Br-] (stereo unspecified) |  |  |  |  |  |  |  |  |  |  |  |  |  |  |  | Vmax (Canis familiaris [25]): < 10%; Vmax (Canis familiaris [26]): -58%; Vmax (Canis familiaris [27]): < 10%; APD95 (Canis familiaris [28]): 22%; Vmax (Canis familiaris [29]): < 10%; APD95 (Canis familiaris [30]): 23%; APD95 (Canis familiaris [31]): 26%; APD95 (Canis familiaris [32]): 23%
